# In the library only some 3.8% were active in any assay of this set; here they are far more common.
# GPR7 antag = human neuropeptides B/W receptor 1 antagonism. P48145. AID 1861. actives 1.1% (n = 290,000). inhibition, % at 4.4 µM. GPR7-expressing cells, fluorescence antagonist assay; in the data active = inhibition above about 16%, passing the limit was not always enough;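 also: cells stimulated with the agonist NPW; 0% = agonist with vehicle and 100% = vehicle without agonist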
# Target sequence (P48145 whole entry, looked up): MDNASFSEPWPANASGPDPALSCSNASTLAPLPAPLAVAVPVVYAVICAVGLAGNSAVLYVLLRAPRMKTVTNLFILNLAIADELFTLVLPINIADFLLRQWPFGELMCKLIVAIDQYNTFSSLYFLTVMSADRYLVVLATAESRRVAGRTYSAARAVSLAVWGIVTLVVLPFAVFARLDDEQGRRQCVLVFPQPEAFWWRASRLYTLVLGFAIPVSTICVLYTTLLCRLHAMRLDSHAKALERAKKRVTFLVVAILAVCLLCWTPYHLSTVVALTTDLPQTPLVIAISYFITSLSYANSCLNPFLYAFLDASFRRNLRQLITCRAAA
# CHO parental Ca = counter-screen for OX1R antagonists: effect in parental CHO cells; parental CHO-K1, ATP-induced calcium, Fluo-8 fluorescence; inhibition, % at 5.6 µM; actives 0.63% (n = 330,000); AID 463079;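 active = inhibition above that plate's mean sample inhibition plus 3 SD, cut at about 26% in these data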;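 also: 0% = ATP-challenged DMSO wells and 100% = DMSO wells without ATP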
#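 test system = CHO parental line | reagent = ATP stimulus | measured by = intracellular calcium via Fluo-8 no-wash fluorescent dye | control set = ATP and no-ATP DMSO wells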
# OX1R antag-1 = blocks the human orexin 1 receptor; O43613; OX1R-expressing cells, FRET antagonist read-out; inhibition, % at 6.6 µM; actives 1.8% (n = 330,000); in the data active = inhibition mostly above about 38%, no sharp cut-off; inactive = mostly below about 40%;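 also: 0% = agonist challenge alone and 100% = reference antagonist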
# MPTP inh = inhibitors of mitochondrial permeability transition pore | actives 1.4% (n = 360,000) | inhibition, % at 10 µM | isolated mouse mitochondria, Ca2+ swelling absorbance, 30 min;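 active = inhibition of 50% or more, scaled per plate between neutral and stimulator controls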;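 also: 0% = DMSO wells given calcium and 100% = 1 mM EGTA wells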
# OX1R antag-2 = antagonists of human orexin 1 receptor; CHO/OX1R cells, Fluo-8 calcium fluorescence, orexin A; inhibition, % at 5 µM; actives 0.43% (n = 330,000);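 active = inhibition above its plate's threshold, mean inhibition of all tested compounds on the plate plus 3 SD, cut at about 37% in these data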;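 also: 0% = orexin A challenge wells and 100% = SB-334867-A antagonist wells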
# GPR7 antag cf = human GPR7 antagonism, confirmation assay | shares compounds with GPR7 antag | GPR7-expressing cells, calcium fluorescence antagonist mode | inhibition, % at 4.4 µM | actives 52% (n = 2,400) | AID 1952; in the data active = inhibition above about 24%;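 also: stimulated with the GPR7 agonist NPW; 0% = agonist plus vehicle and 100% = vehicle alone without agonist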
# MCHR1 antag = counter-screen for GPR7 antagonists: antagonists of human MCHR1; shares compounds with GPR7 antag; MCHR1-expressing cells, fluorescence antagonist assay; inhibition, % at 4.4 µM; actives 62% (n = 2,400); in the data active = inhibition above about 22%;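 also: 0% = vehicle with agonist and 100% = vehicle without agonist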
# An asterisk follows results filed as active; nt = not tested or not shown.
SMILES,GPR7 antag,CHO parental Ca,OX1R antag-1,MPTP inh,OX1R antag-2,GPR7 antag cf,MCHR1 antag
Cc1ccc(C(=O)N2CCN(c3ccc(NC(=O)c4ccc5c(c4)OCCO5)cc3)CC2)cc1,32*,-3,22,-1,-9,33*,65*
CCc1ccc2nc(N(CCCN(C)C)C(=O)c3ccc(S(=O)(=O)N(C)C4CCCCC4)cc3)sc2c1,36*,14,20,4,8,56*,54*
CN(C)Cc1c(C(=O)N/N=C/c2ccccc2OCc2c(F)cccc2Cl)nnn1-c1nonc1N,35*,-40,14,0,-14,34*,66*
CC1CCN(c2ccc3nnc(CCC(=O)Nc4ccc(F)c(F)c4)n3n2)CC1,28*,-19,15,1,-28,37*,40*
O=[N+]([O-])c1ccc(N2CCN(C(=S)NCc3ccc(Cl)cc3)CC2)cc1,51*,84*,32,30,51*,81*,87*
O=C(c1ccc(S(=O)(=O)Nc2ccccc2)cc1)N1CCCCCCC1,25*,-16,19,1,-27,19,17
O=C(NCc1ccccc1)c1ccc(CS(=O)Cc2cccc(Cl)c2)o1 (configuration not stated),nt,nt,nt,-2,nt,nt,nt
CCOC(=O)c1sc(-c2ccccc2)cc1N,-9,-8,10,4,-14,nt,nt
CC(C)Nc1nnc(SC(C)C(=O)Nc2ccc(Cl)cn2)s1 (configuration not stated),-10,-8,8,-2,-15,nt,nt
CCn1c(CNc2ccc(C(=O)O)cc2)nc2ccccc21,4,6,3,-1,18,nt,nt
COc1cc(OC)c(S(=O)(=O)N2CCCCC2)cc1S(=O)(=O)N1CCCCC1,48*,-9,4,1,-15,46*,21
Clc1ccc(CN(Cc2ccc(Cl)cc2)c2nn[nH]n2)cc1,26*,-5,31,20,2,25*,21
C=CCNCCCOc1ccc(Cl)cc1C(C)(C)C,25*,-1,11,0,-26,25*,37*
O=C(NCCc1c[nH]c2ccccc12)c1ccc([N+](=O)[O-])cc1,31*,2,18,0,17,30*,26*
CCOC(=O)c1sc(Nc2nc3ccc(OC)cc3s2)cc1C,-6,-8,20,15,-33,nt,nt
O=C(/C=C/Nc1ccccc1Br)c1ccccn1,30*,-12,36,2,-1,5,21
O=C(NCc1ccco1)c1ccc2ccccc2n1,-6,-9,39,0,-5,nt,nt
COc1ccc(NC(=O)CCNC(=O)c2ccc([N+](=O)[O-])cc2)cc1S(=O)(=O)N1CCCCC1,nt,nt,nt,0,nt,nt,nt
COc1n[nH]c(C(=O)Nc2cc(Cl)ccc2Cl)c1[N+](=O)[O-],1,-18,26,22,-1,nt,nt
CCC(=O)N1CCc2cc(Br)cc(S(=O)(=O)N(C)c3ccc(OC)cc3)c21,38*,6,14,1,3,24,54*
O=C(NC1CCCCC1)C(c1ccccc1F)N(C(=O)c1csnn1)C1CCCC1 (configuration not stated),23*,-22,24,2,-28,17,19
CC(CC(=O)N1CCN(c2cccc(Cl)c2)CC1)S(=O)(=O)c1ccc2c(c1)NC(=O)CO2 (configuration not stated),28*,78*,60*,30,57*,37*,77*
COc1ccc2ccccc2c1/C=N/NC(=O)c1sc(N)c(C#N)c1C,0,-14,40,2,-9,nt,nt
CN(CC(=O)Nc1cccc(F)c1)C(=O)c1cc(S(=O)(=O)N2CCCCC2)ccc1N1CCOCC1,nt,-26,7,-3,-31,nt,nt
